Published values from different studies.
Compare with care: the assays were run in different laboratories.
PDE3A: cGMP-inhibited 3',5'-cyclic phosphodiesterase 3A (PDE3A, Homo sapiens, UniProt Q14432)
PIK3C3: Phosphatidylinositol 3-kinase catalytic subunit type 3 (PIK3C3, Homo sapiens, UniProt Q8NEB9)
OPRL1: Nociceptin receptor (OPRL1, Homo sapiens, UniProt P41146)
ATXN3: Ataxin-3 (ATXN3, Homo sapiens, UniProt P54252)

The inhibition of Cn1cc(-c2cc(F)cc(N3CCn4c(cc5c4CCCC5)C3=O)c2CO)cc(Nc2ccc(N3CCN(C4COC4)CC3)cn2)c1=O is reported as 7% (Serine/threonine-protein kinase TAO2 (TAOK2, Homo sapiens, UniProt Q9UL54); enzyme activity; inhibitor; 0.1 µM).
For C#Cc1n[nH]c2c(-c3cn([C@@H](C)c4ccccc4)c(=O)[nH]c3=O)cc(F)cc12, the inhibition was 11.7% (Phosphatidylinositol 4-phosphate 3-kinase C2 domain-containing subunit alpha (PIK3C2A, Homo sapiens, UniProt O00443); enzyme activity; inhibitor; 0.1 µM).
The inhibition of c1ccc(C(NCCNC(c2ccccc2)c2ccccc2)c2ccccc2)cc1 is reported as 0% (PDE3A; cell-free assay; inhibitor; 10 µM).
For O=C(Nc1cccnn1)N1CCN([C@@H]2CCOc3cc(C(F)(F)F)ccc32)CC1, the inhibition was 23% (Alpha-2C adrenergic receptor (ADRA2C, Homo sapiens, UniProt P18825); cell-free assay; 20 µM).
For Clc1ccc2c(C3CCN(CCc4c[nH]c5ccccc45)CC3)c[nH]c2c1, the inhibition was -1% (PDE3A; enzyme activity; inhibitor; 10 µM).
With C#Cc1n[nH]c2c(-c3cn([C@@H](C)c4ccccn4)c(=O)[nH]c3=O)cc(F)cc12 the inhibition was 8.6% (PIK3C3; enzyme activity; inhibitor; 0.1 µM).
Cn1cc(-c2cccc(N3CCc4c(sc5c4CC(C)(C)C5)C3=O)c2CO)cc(Nc2ccncn2)c1=O gave an inhibition of 0% (PIK3C3; enzyme activity; inhibitor; 1 µM).
CN(CCN1CCC(OC(=O)Nc2ccccc2-c2ccccc2)CC1)C(=O)c1ccc(CN2CCC(C(N)=O)CC2)cc1 has an inhibition of 0% (OPRL1; ligand displacement; radioligand; 1 µM).
The inhibition of CN(C)C(=O)COC(=O)Cc1ccc(OC(=O)c2ccc(NC(=N)N)cc2)cc1 is reported as 3% (ATXN3; enzyme activity; inhibitor; 10 µM).
CCN(CC)CCCC[C@H](NC(=O)[C@H](CC(C)C)NC(=O)[C@H](C)NC(=O)[C@H](Cc1ccccc1)NC(=O)c1ccc(C(C)(C)C)cc1)C(=O)N[C@@H](CO)C(=O)OC gave an inhibition of 23% (OPRL1; ligand displacement; radioligand; 10 µM).
For N=C(N)c1ccc2cc(OC(=O)c3ccc(N=C(N)N)cc3)ccc2c1, the inhibition was 0% (ATXN3; enzyme activity; inhibitor; 10 µM).
COc1cc(Nc2ncc(F)c(Nc3ccc4c(n3)NC(=O)C(C)(C)O4)n2)cc(OC)c1OC gave an inhibition of 83% (Serine/threonine-protein kinase RIO2 (RIOK2, Homo sapiens, UniProt Q9BVS4); binding; 10 µM).
